This is a sample that favours compounds with a hit; in the whole collection about 2.5% have one here.
ABCG2 inh: blocks JC-1 efflux by human ABCG2 transporter. Q9UNQ0. IgMXP3 cells, flow cytometry. inhibition, % at 6.6 µM. hit rate 0.1% among 190,000. AID 1325;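 active = inhibition above 80%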;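 also: 0% = DMSO and 100% = nicardipine control wells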
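System: two drug-resistant human cell lines, ABCG2 and ABCB1; controls: nicardipine high and DMSO low controls; times: 10 min exposure at 25 °C with rotation, no wash; detection: flow cytometry of retained JC-1 fluorescence; read-out basis: percent efflux inhibition, scaled nicardipine 100% to DMSO 0%; doses: one concentration, 6.6 µM final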
MEKK3 PB1 HTS: raises or lowers MEK5 binding to the human MEKK3 PB1 domain; Q99759; bead-based flow cytometry, Alexa488-MEK5 binding to MEKK3; actives lie on both sides; 0 = blocked by unlabeled MEK5, 100 = vehicle; binding response (% of control), % at 10 µM; hit rate 1.4% among 290,000;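 active = binding response more than 3 SD above or below the average of its plate-row segment, actives on both sides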;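 also: Alexa488 bead fluorescence after subtracting the streptavidin-only scavenger bead signal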
MEKK2mut PB1 HTS: signal of MEK5 binding to mutant human MEKK2 PB1 domain | AID 1530 | hit rate 0.35% among 290,000 | bead flow cytometry, Alexa488-MEK5 binding to MEKK2 mutant | percent response, % at 10 µM; in the data active = percent response above about 24%, passing the limit was not always enough
MEKK2 WT-MEK5: raises or lowers MEK5 binding to wildtype human MEKK2 PB1 domain; Q9Y2U5; bead flow cytometry, Alexa488-MEK5 binding to MEKK2 WT; actives lie on both sides; binding response (% of control), % at 10 µM; hit rate 1.1% among 290,000; in the data active = binding response below about 67% or above about 130%
ABCB1 inh: inhibitors of human ABCB1 transporter, ABCG2 counter-screen | P08183 | CCRF-Adr cells, JC-1 efflux, flow cytometry | inhibition, % at 6.6 µM | hit rate 0.067% among 190,000; in the data active = inhibition above about 40%;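 also: 0% = vehicle and 100% = reference inhibitor; higher value means more JC-1 retained so stronger ABCB1 efflux block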
Target sequence (P08183 whole entry, looked up): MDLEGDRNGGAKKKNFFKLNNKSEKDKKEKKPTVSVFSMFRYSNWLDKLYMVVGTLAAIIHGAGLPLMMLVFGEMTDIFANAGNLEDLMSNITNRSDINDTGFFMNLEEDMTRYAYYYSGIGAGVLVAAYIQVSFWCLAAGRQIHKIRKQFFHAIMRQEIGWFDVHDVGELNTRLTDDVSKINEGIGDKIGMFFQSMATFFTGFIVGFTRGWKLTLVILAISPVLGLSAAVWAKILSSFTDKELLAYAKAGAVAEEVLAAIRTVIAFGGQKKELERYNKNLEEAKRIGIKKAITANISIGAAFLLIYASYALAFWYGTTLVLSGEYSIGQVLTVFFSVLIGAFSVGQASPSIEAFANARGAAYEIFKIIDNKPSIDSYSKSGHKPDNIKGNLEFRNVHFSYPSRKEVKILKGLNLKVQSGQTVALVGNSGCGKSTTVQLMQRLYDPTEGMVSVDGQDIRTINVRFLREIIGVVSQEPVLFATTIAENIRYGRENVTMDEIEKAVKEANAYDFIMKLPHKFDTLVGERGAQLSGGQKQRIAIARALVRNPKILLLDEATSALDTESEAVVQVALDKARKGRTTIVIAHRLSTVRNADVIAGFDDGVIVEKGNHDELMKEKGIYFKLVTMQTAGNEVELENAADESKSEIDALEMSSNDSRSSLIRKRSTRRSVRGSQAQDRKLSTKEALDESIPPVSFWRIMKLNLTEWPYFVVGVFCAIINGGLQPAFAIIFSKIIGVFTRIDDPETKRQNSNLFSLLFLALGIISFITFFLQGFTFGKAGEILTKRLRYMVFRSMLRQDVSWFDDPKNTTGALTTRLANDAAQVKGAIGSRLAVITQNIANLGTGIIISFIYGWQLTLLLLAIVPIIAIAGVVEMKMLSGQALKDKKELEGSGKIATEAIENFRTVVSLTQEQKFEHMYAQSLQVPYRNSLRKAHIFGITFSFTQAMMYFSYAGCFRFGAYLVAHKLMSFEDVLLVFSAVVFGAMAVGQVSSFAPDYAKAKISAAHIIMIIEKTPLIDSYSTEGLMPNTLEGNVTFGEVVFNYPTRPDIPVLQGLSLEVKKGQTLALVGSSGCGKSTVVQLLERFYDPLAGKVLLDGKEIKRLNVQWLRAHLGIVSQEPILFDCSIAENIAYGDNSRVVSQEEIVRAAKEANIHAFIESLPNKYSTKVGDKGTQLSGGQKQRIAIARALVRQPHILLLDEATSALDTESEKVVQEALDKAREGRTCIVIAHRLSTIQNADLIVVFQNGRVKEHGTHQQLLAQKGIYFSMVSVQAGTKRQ
Efflux pump mplx: antifungal efflux pump inhibition, Nile Red retention; S. cerevisiae Candida pump triplex; inhibition, % at 10 µM; hit rate 0.44% among 330,000;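 active = plate passing quality check with inhibition over a set limit, or well fluorescence over plate mean plus 4 SD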;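 also: Nile Red retained in pooled yeast measured as flow cytometry median fluorescence; 0% = buffer negative control and 100% = Enniatin B positive control; higher means more Nile Red kept so more efflux inhibition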
MEKK2wt confirm: raises or lowers MEK5 binding to wildtype human MEKK2, retest. bead flow cytometry, Alexa488-MEK5 binding to MEKK2 WT; actives lie on both sides. binding response (% of control), % at 10 µM. AID 1892. shares compounds with MEKK3 PB1 HTS. hit rate 2.4% among 5,900; in the data active = binding response below about 16% or above about 210%; inactive = in between
MEKK2mut-MEK5: signal of MEK5 binding to mutant human MEKK2, retest; hit rate 2% among 5,900; shares compounds with MEKK3 PB1 HTS; bead flow cytometry, Alexa488-MEK5 binding to MEKK2 mutant; percent response, % at 10 µM; in the data active = percent response mostly above about 71%, no sharp cut-off; inactive = mostly below about 38%;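 also: higher means compound restores mutant binding toward wildtype level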
MEKK3 confirm: confirmation of inhibitors of MEK5 binding to human MEKK3; binding response (% of control), % at 10 µM; bead flow cytometry, Alexa488-MEK5 binding to MEKK3; active compounds read low; shares compounds with MEKK3 PB1 HTS; hit rate 1.8% among 5,900;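 active = binding response below 72% of control, or above a set upper limit, though filed actives all read lower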;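 also: 100% = DMSO only wells and 0% = binding blocked by excess unlabeled MEK5; lower values mean stronger disruption of MEK5 binding to MEKK3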
Numbers without * were called inactive; x = no result given; [ ] = remark or other dose.

SMILES	ABCG2 inh	MEKK3 PB1 HTS	MEKK2mut PB1 HTS	MEKK2 WT-MEK5	ABCB1 inh	Efflux pump mplx	MEKK2wt confirm	MEKK2mut-MEK5	MEKK3 confirm
O/N=C(\c1ccccc1)C(O)c1ccccc1 (centres undefined)	x	105	6	109	x	0	x	x	x
N=C1/C(=C\c2coc3ccccc3c2=O)C(=O)N=C2SC(c3ccncc3)=NN12	x	70*[inhibitor]	-10	67	x	0	101	2	101
COCCN1C(=O)/C(=C/c2ccc(N3CCCC3)cc2)SC1=S	39	87	-22	59*[inhibitor]	20	0	50	-32	88
COCCNC(=O)CN(C(=O)CCC(=O)Nc1ccccn1)c1ccc(C)cc1C	x	104	14	103	x	0	x	x	x
Cc1ccc(-n2c(SCC(=O)N3CCCc4ccccc43)nnc2-c2cccnc2)c(C)c1	5	97	3	91	3	0	x	x	x
COC(=O)N/N=C/c1cc(Cl)c(OCc2ccc(F)cc2)c(OC)c1	10	128*	0	105	0	0	106	3	102
Cn1/c(=N\NC(=O)c2ccccc2Cl)sc2ccccc21	3	104	4	105	1	0	x	x	x
COCCNC(=S)NN=C1CCCCCC1	3	4.0*[inhibitor]	-46	7.0*[inhibitor]	-1	x	102	0	102
Cc1cc(C)c(C)c(OC(=O)c2sc(Cl)nc2C)c1	1	125	1	110	0	0	x	x	x
Cc1cc(C)cc(NC(=O)COC(=O)CN=C2NS(=O)(=O)c3ccccc32)c1	0	102	-2	100	0	0	x	x	x
COCCn1c(CN2CCN(C)CC2)nc2c1c(=O)n(C)c(=O)n2C	0	116	13	117	0	x	x	x	x
Cc1sc2nc(CN3CCOCC3)nc(Cl)c2c1C	2	102	1	101	1	0	x	x	x
Cc1cccc2cc(CN(Cc3ccccc3)C(=O)N(C)C)c(=O)[nH]c12	4	127*	6	126	1	0	96	-8	96
c1ccc2c(c1)CCN(c1nc(CN3CCOCC3)nc3sc4c(c13)CCCC4)C2	6	135*	3	107	4	0	110	3	104
O=c1c2c3nc4ccccc4nc3n(/N=C/c3ccncc3)c2ncn1-c1ccccc1	x	131*	30	121	x	0	98	-3	102
CC[C@@H]1C=C(C)C[C@H](C)C[C@H](OC)[C@H]2O[C@@](O)(C(=O)C(=O)N3CCCC[C@H]3C(=O)O[C@H](/C(C)=C/[C@@H]3CC[C@@H](O)[C@H](OC)C3)[C@H](C)[C@@H](O)CC1=O)[C@H](C)C[C@@H]2OC	3	93	2	92	0	x	x	x	x
Cc1ccc(OCC(=O)Nc2ccon2)c([N+](=O)[O-])c1	x	105	8	109	x	0	x	x	x
O=C(Nc1ccnn1C1CCN(C/C=C/c2ccccc2)CC1)c1cccc(F)c1	x	107	16	140*	x	0	122	11	107
O=c1c2cc(NC(=S)NCCCN3CCC(Cc4ccccc4)CC3)ccc2nc2n1CCCCC2	0	107	14	149*	0	0	154	28	111
Nc1cc(N2CCOCC2)c(Cl)cc1[N+](=O)[O-]	6	73*[inhibitor]	-2	95	1	0	97	-2	103
CC(C)(C)C(=O)Nc1ccc(NC(=O)C(C)(C)C)cc1	x	48*[inhibitor]	-31	48	x	0	87	-12	78
N#CC1(NC(=O)CN2CCN(S(=O)(=O)c3ccccc3F)CC2)CCCC1	x	98	6	102	x	0	x	x	x
O=[N+]([O-])c1cc(Cc2ccccc2)cc(C=Nc2ccc(N3CCOCC3)cc2)c1O	8	146*	0	97	1	0	89	-5	96
O=C(O)/C=C/C(=O)OC1CC2CCC1C2 (centres undefined)	x	134*	29	117	x	0	105	8	105
COc1cccc(CNC(=O)C2CCN(c3nn4c(=O)cc(C)nc4s3)CC2)c1	x	99	9	104	x	0	x	x	x
SMILES	ABCG2 inh	MEKK3 PB1 HTS	MEKK2mut PB1 HTS	MEKK2 WT-MEK5	ABCB1 inh	Efflux pump mplx	MEKK2wt confirm	MEKK2mut-MEK5	MEKK3 confirm
O=S(=O)(/C=C/c1ccccc1)N1CCN(c2ccccc2)CC1	2	105	6	105	0	0	x	x	x
CCN(CC)CCCNC(=O)c1ccc(CS(=O)(=O)c2ccccc2OC)o1	x	100	9	105	x	0	x	x	x
O=C(NCc1ccccc1)c1cc[n+](CC(=O)c2cccs2)cc1	x	106	15	105	x	0	x	x	x
Cc1ccc(NC(NC(=O)c2ccccc2[N+](=O)[O-])C(Cl)(Cl)Cl)cc1 (centres undefined)	11	133*	0	109	1	0	98	3	99
O=C(NN1C(=O)/C(=C/c2cccs2)SC1=S)c1ccccc1	-10	95	3	89	-1	0	x	x	x
COc1ccc(/C=C2/C(=O)N(Cc3ccccc3)N=C2C)cc1	1	128*	3	104	0	0	98	2	93
CS(=O)(=O)NN1C(=O)c2ccccc2NC1c1ccccc1F (centres undefined)	x	90	-1	94	x	0	x	x	x
COc1ccc(C[C@H]2CN3C(=NC[C@H]3Cc3ccccc3)N2CCNC(=O)CCC2CCCCC2)cc1	5	104	36	164*	1	x	160	33	108
Cc1ccc(C(=O)N/N=C2\CCc3ccccc32)c(C)c1	12	141*	1	110	1	2	107	0	105
CCCC(=O)N1N=C(c2ccccc2)CC1c1cn(C)c2ccccc12 (centres undefined)	0	134*	3	107	1	0	100	-4	100
COc1ccccc1NCC(=O)N/N=C/C=C/c1ccccc1	9	70*[inhibitor]	3	96	0	0	99	-3	99
Cc1ccc(-c2nc3ccccc3n3nnnc23)cc1	9	82*[inhibitor]	-6	86	1	x	98	-10	101
Cc1cc(C)c2sc(N(CCCN(C)C)C(=O)c3ccc(S(=O)(=O)N4CCc5ccccc5C4)cc3)nc2c1	x	x	x	x	x	0	x	x	x
CC(=O)Nc1cc(-c2ccc(Cl)cc2)[nH]n1	6	96	-6	85	0	0	x	x	x

From PubChem
